Experimental data: ChEMBL document CHEMBL1131139, “Synthesis and antibacterial activity of ketolides (6-O-methyl-3-oxoerythromycin derivatives): a new class of antibacterials highly potent against macrolide-resistant and -susceptible respiratory pathogens” (1998)
Values after ≈ are worked out from the molar mass of the structure shown.

How the values were obtained:
Format in all cases: functional
Staphylococcus aureus [1] = assay: In vitro inhibitory activity against Staphylococcus aureus (EryRi 011GO25i)
Summary of the method: (§1)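 Two-fold agar dilution on Mueller-Hinton agar (pH 7.4). Inoculum from overnight plate cultures suspended in Mueller-Hinton broth, adjusted to 10^9 CFU/mL, diluted 1:200 and spotted by multipoint inoculator at about 10^4 CFU/spot. Plates incubated 37 °C for 20 h. MIC taken as lowest concentration with no visible growth.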

Staphylococcus aureus [2] = assay: In vitro inhibitory activity against Staphylococcus aureus (EryRc 011CB20); summary of the method: as §1
Streptococcus pneumoniae [3] = assay: In vitro inhibitory activity against Streptococcus pneumoniae (032UC1); summary of the method: as §1
Staphylococcus aureus [4] = assay: In vitro inhibitory activity against Staphylococcus aureus (011UC4); summary of the method: as §1
Haemophilus influenzae [5] = assay: In vitro inhibitory activity against Haemophilus influenzae (351CB12); summary of the method: as §1
Streptococcus pyogenes = assay: In vitro inhibitory activity against Streptococcus pyogenes (02A1UC1); summary of the method: as §1
Escherichia coli = assay: In vitro inhibitory activity against Escherichia coli (250 UC5); summary of the method: as §1
Streptococcus pneumoniae [6] = assay: In vitro inhibitory activity against Streptococcus pneumoniae (EryRi 030SJ5i); summary of the method: as §1
Streptococcus pneumoniae [7] = assay: In vitro inhibitory activity against Streptococcus pneumoniae (EryRc 030SJ1); summary of the method: as §1
[8] = tested on: Staphylococcus epidermidis; assay: In vitro inhibitory activity against Staphylococcus epidermidis (EryRi 012GO11i); summary of the method: as §1
Haemophilus influenzae [9] = assay: In vitro inhibitory activity against Haemophilus influenzae (351HT3); summary of the method: as §1

| SMILES | MIC (Staphylococcus aureus [1]) [µg/mL] | MIC (Staphylococcus aureus [2]) [µg/mL] | MIC (Streptococcus pneumoniae [3]) [µg/mL] | MIC (Staphylococcus aureus [4]) [µg/mL] | MIC (Haemophilus influenzae [5]) [µg/mL] | MIC (Streptococcus pyogenes) [µg/mL] | MIC (Escherichia coli) [µg/mL] | MIC (Streptococcus pneumoniae [6]) [µg/mL] | MIC (Streptococcus pneumoniae [7]) [µg/mL] | MIC [8] [µg/mL] | MIC (Haemophilus influenzae [9]) [µg/mL] |
| --- | --- | --- | --- | --- | --- | --- | --- | --- | --- | --- | --- |
| CC[C@H]1OC(=O)[C@H](C)C(=O)[C@H](C)[C@@H](O[C@@H]2O[C@H](C)C[C@H](N(C)C)[C@H]2O)[C@](C)(OC)C[C@@H](C)/C(=N\OCCN2CCC2)[C@H](C)[C@@H](O)[C@]1(C)O | 2.5 (≈ 3.64 µM) | 40 (≈ 58.3 µM) | 20 (≈ 29.2 µM) | 0.6 (≈ 0.875 µM) | 10 (≈ 14.6 µM) | 0.04 (≈ 0.0583 µM) | 40 (≈ 58.3 µM) | 2.5 (≈ 3.64 µM) | 0.3 (≈ 0.437 µM) | 5 (≈ 7.29 µM) | 40 (≈ 58.3 µM) |
| CC[C@H]1OC(=O)[C@H](C)C(=O)[C@H](C)[C@@H](O[C@@H]2O[C@H](C)C[C@H](N(C)C)[C@H]2O)[C@](C)(OC)C[C@@H](C)/C(=N\O[C@H]2CCCNC2)[C@H](C)[C@@H](O)[C@]1(C)O | 5 (≈ 7.29 µM) | 40 (≈ 58.3 µM) | 0.3 (≈ 0.437 µM) | 1.2 (≈ 1.75 µM) | 2.5 (≈ 3.64 µM) | 0.3 (≈ 0.437 µM) | 40 (≈ 58.3 µM) | 0.08 (≈ 0.117 µM) | 40 (≈ 58.3 µM) | 2.5 (≈ 3.64 µM) | 20 (≈ 29.2 µM) |
| CC[C@H]1OC(=O)[C@H](C)[C@@]2(O)O[C@@](C)(C[C@@H](C)/C(=N\O)[C@H](C)[C@@H](O)[C@]1(C)O)[C@H](O[C@@H]1O[C@H](C)C[C@H](N(C)C)[C@H]1O)[C@H]2C | 40 (≈ 67.9 µM) | 40 (≈ 67.9 µM) | 40 (≈ 67.9 µM) | 40 (≈ 67.9 µM) | 10 (≈ 17 µM) | 40 (≈ 67.9 µM) | 40 (≈ 67.9 µM) | 40 (≈ 67.9 µM) | 40 (≈ 67.9 µM) | 40 (≈ 67.9 µM) | 10 (≈ 17 µM) |
| CCCN1C(=O)O[C@]2(C)[C@@H](CC)OC(=O)[C@H](C)C(=O)[C@H](C)[C@@H](O[C@@H]3O[C@H](C)C[C@H](N(C)C)[C@H]3O)[C@](C)(OC)C[C@@H](C)C(=O)[C@H](C)[C@@H]12 | 5 (≈ 7.64 µM) | 40 (≈ 61.1 µM) | 0.04 (≈ 0.0611 µM) | 1.2 (≈ 1.83 µM) | 40 (≈ 61.1 µM) | 0.15 (≈ 0.229 µM) | 40 (≈ 61.1 µM) | 40 (≈ 61.1 µM) | 40 (≈ 61.1 µM) | 40 (≈ 61.1 µM) | 40 (≈ 61.1 µM) |
| CC[C@H]1OC(=O)[C@H](C)C(=O)[C@H](C)[C@@H](O[C@@H]2O[C@H](C)C[C@H](N(C)C)[C@H]2O)[C@](C)(OC)C[C@@H](C)C(=O)[C@H](C)[C@H]2N(CCCc3ccccc3)C(=O)O[C@]12C | 2.5 (≈ 3.42 µM) | 40 (≈ 54.7 µM) | 0.3 (≈ 0.41 µM) | 1.2 (≈ 1.64 µM) | 10 (≈ 13.7 µM) | 0.15 (≈ 0.205 µM) | 40 (≈ 54.7 µM) | 20 (≈ 27.4 µM) | 40 (≈ 54.7 µM) | 1.2 (≈ 1.64 µM) | 40 (≈ 54.7 µM) |

Results, then the compound that gave them:

| MIC (Staphylococcus aureus [1]) [µg/mL] | MIC (Staphylococcus aureus [2]) [µg/mL] | MIC (Streptococcus pneumoniae [3]) [µg/mL] | MIC (Staphylococcus aureus [4]) [µg/mL] | MIC (Haemophilus influenzae [5]) [µg/mL] | MIC (Streptococcus pyogenes) [µg/mL] | MIC (Escherichia coli) [µg/mL] | MIC (Streptococcus pneumoniae [6]) [µg/mL] | MIC (Streptococcus pneumoniae [7]) [µg/mL] | MIC [8] [µg/mL] | MIC (Haemophilus influenzae [9]) [µg/mL] | SMILES |
| --- | --- | --- | --- | --- | --- | --- | --- | --- | --- | --- | --- |
| 2.5 (≈ 3.32 µM) | 40 (≈ 53.1 µM) | 0.3 (≈ 0.398 µM) | 0.3 (≈ 0.398 µM) | 5 (≈ 6.63 µM) | 0.04 (≈ 0.0531 µM) | 40 (≈ 53.1 µM) | 20 (≈ 26.5 µM) | 40 (≈ 53.1 µM) | 1.2 (≈ 1.59 µM) | 5 (≈ 6.63 µM) | CC[C@H]1OC(=O)[C@H](C)C(=O)[C@H](C)[C@@H](O[C@@H]2O[C@H](C)C[C@H](N(C)C)[C@H]2O)[C@](C)(OC)C[C@@H](C)/C(=N\OCCNCCCn2ccnc2)[C@H](C)[C@@H](O)[C@]1(C)O |
| 0.3 (≈ 0.429 µM) | 40 (≈ 57.1 µM) | 0.02 (≈ 0.0286 µM) | 0.08 (≈ 0.114 µM) | 10 (≈ 14.3 µM) | 0.04 (≈ 0.0571 µM) | 40 (≈ 57.1 µM) | 40 (≈ 57.1 µM) | 10 (≈ 14.3 µM) | 0.6 (≈ 0.857 µM) | 10 (≈ 14.3 µM) | CC[C@H]1OC(=O)[C@H](C)C(=O)[C@H](C)[C@@H](O[C@@H]2O[C@H](C)C[C@H](N(C)C)[C@H]2O)[C@](C)(OC)C[C@@H](C)/C(=N\OC2CCCN(C)C2)[C@H](C)[C@@H](O)[C@]1(C)O (some centres undefined) |
| 0.6 (≈ 0.77 µM) | 10 (≈ 12.8 µM) | 0.02 (≈ 0.0257 µM) | 0.04 (≈ 0.0513 µM) | 1.2 (≈ 1.54 µM) | 0.02 (≈ 0.0257 µM) | 40 (≈ 51.3 µM) | 0.08 (≈ 0.103 µM) | 2.5 (≈ 3.21 µM) | 0.15 (≈ 0.192 µM) | 1.2 (≈ 1.54 µM) | CC[C@H]1OC(=O)[C@H](C)C(=O)[C@H](C)[C@@H](O[C@@H]2O[C@H](C)C[C@H](N(C)C)[C@H]2O)[C@](C)(OC)C[C@@H](C)C(=O)[C@H](C)[C@H]2N(CCCCc3cccc(Cl)c3)C(=O)O[C@]12C |
| 1.2 (≈ 1.99 µM) | 40 (≈ 66.4 µM) | 0.08 (≈ 0.133 µM) | 0.3 (≈ 0.498 µM) | 1.2 (≈ 1.99 µM) | 0.15 (≈ 0.249 µM) | 40 (≈ 66.4 µM) | 40 (≈ 66.4 µM) | 40 (≈ 66.4 µM) | 0.6 (≈ 0.995 µM) | 20 (≈ 33.2 µM) | CC[C@H]1OC(=O)[C@H](C)C(=O)[C@H](C)[C@@H](O[C@@H]2O[C@H](C)C[C@H](N(C)C)[C@H]2O)[C@](C)(OC)C[C@@H](C)/C(=N\O)[C@H](C)[C@@H](O)[C@]1(C)O |
